From ChEMBL document CHEMBL1137004, “Discovery of novel motilin antagonists: Conversion of tetrapeptide leads to orally available peptidomimetics” (Bioorg Med Chem Lett, 2009)
pIC50: −log10 of the molar value. Active and inactive are the calls of the source. The rule behind the calls is not given here. Where a SMILES comes first, the peptide text is derived from it.

What was measured:
[1] = target: T1, Motilin receptor (Oryctolagus cuniculus, UniProt A5A4K8); experiment: Antagonist activity at MTL receptor in rabbit duodenum homogenate; type: functional, tissue-based; conditions: read-out: pA2 (converted)
[2] = target: T1, Motilin receptor; experiment: Displacement of [125I]motilin from MTL receptor in rabbit duodenum homogenate
How it was run: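 Tissue homogenate incubated at 25 °C with 25 pM [¹²⁵I]motilin for 120 min. Stopped with ice-cold buffer, then bound and free ligand separated by centrifugation at 1500g for 5 min. Pellet washed with ice-cold buffer and counted by gamma counter. IC₅₀ is the concentration displacing 50% of ¹²⁵I-motilin binding.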

[3] = Metabolic stability in rat liver S9 fraction assessed as compound remaining after 30 mins; type: ADME, subcellular; conditions: read-out: Stability
How it was run: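 Compound incubated with rat liver S-9 for 30 min at 37 °C. Stability is expressed as residual % of compound.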

[4] = Oral bioavailability in rat at 10 mg/kg; type: ADME, organism-based; conditions: in vivo
[5] = system: Canis familiaris; experiment: Suppression of MTL receptor-mediated motilin-induced gastric motility in conscious dog 5 mg/kg administered 30 mins before motilin challenge; type: functional, organism-based; design: dose 5 mg/kg; conditions: Canis lupus familiaris; Stomach
[6] = system: Canis familiaris; experiment: Suppression of MTL receptor-mediated motilin-induced colonic motility in conscious dog 5 mg/kg administered 30 mins before motilin challenge; type: functional, organism-based; design: dose 5 mg/kg; conditions: Canis lupus familiaris
[7] = Apparent permeability across human Caco-2 cells at pH 6.8; type: ADME, cell-based; conditions: Caco-2, pH 6.8

T1 sequence (A5A4K8 whole entry): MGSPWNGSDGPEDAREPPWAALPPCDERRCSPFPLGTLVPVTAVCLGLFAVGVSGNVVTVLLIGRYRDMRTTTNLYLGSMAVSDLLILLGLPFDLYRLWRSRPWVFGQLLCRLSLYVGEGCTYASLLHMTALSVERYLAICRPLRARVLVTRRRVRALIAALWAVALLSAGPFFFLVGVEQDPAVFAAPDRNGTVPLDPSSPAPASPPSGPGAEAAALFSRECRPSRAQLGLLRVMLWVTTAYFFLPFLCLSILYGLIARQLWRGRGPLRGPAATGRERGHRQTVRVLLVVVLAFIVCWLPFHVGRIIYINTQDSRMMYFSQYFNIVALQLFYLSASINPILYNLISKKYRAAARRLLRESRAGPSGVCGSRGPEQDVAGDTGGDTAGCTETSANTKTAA

`CC(C)[C@H](NC(=O)[C@@H](N)Cc1ccccc1)C(=O)N[C@@H](Cc1ccc(O)c(C(C)(C)C)c1)C(N)=O` (HELM PEPTIDE1{F.V.[CC(C)(C)c1cc(C[C@H](N[*:1])C(=O)[*:2])ccc1O].[am]}$$$$V2.0) gave a Kb [1] of 0.126 µM and a pIC50 [2] of 7.34.

Molecule `CC(C)C[C@H](NC(=O)[C@@H](N)Cc1ccccc1)C(=O)N[C@@H](Cc1ccc(O)c(C(C)(C)C)c1)C(N)=O` (HELM PEPTIDE1{F.L.[CC(C)(C)c1cc(C[C@H](N[*:1])C(=O)[*:2])ccc1O].[am]}$$$$V2.0) has a Kb [1] of 0.0501 µM and a pIC50 [2] of 7.57.

With `CC(C)(C)c1cc(C[C@@H]2NC(=O)[C@@H](NC(=O)[C@@H](N)Cc3ccccc3)CCCCCC(=O)CCNC2=O)ccc1O` the Kb [1] was 0.0398 µM and the pIC50 [2] was 7.92.

`CC(C)[C@@H](C(=O)N[C@@H](Cc1ccc(O)c(C(C)(C)C)c1)C(N)=O)N(C)C(=O)[C@@H](N)Cc1ccccc1` (HELM PEPTIDE1{F.[meV].[CC(C)(C)c1cc(C[C@H](N[*:1])C(=O)[*:2])ccc1O].[am]}$$$$V2.0) gave a remaining at 0.5 h [3] of 69%, a Kb [1] of 0.0126 µM and a bioavailability [4] of 6%. For the same molecule, the pIC50 [2] was 8.96.

Molecule `CC(C)(C)c1cc(C[C@H](NC(=O)[C@@H](NC(=O)[C@@H](N)Cc2ccccc2)c2ccccc2)C(N)=O)ccc1O` (HELM PEPTIDE1{F.[Phg].[CC(C)(C)c1cc(C[C@H](N[*:1])C(=O)[*:2])ccc1O].[am]}$$$$V2.0) has a Kb [1] of 0.0158 µM and a pIC50 [2] of 7.92.

Molecule `CC(C)(C)c1cc(C[C@H](NC(=O)[C@H](Cc2ccccc2)NC(=O)[C@@H](N)Cc2ccccc2)C(N)=O)ccc1O` (HELM PEPTIDE1{F.F.[CC(C)(C)c1cc(C[C@H](N[*:1])C(=O)[*:2])ccc1O].[am]}$$$$V2.0) has a Kb [1] of 0.0631 µM and a pIC50 [2] of 8.22.

For `CC(C)[C@H](NC(=O)[C@@H](N)Cc1ccccc1)C(=O)N(C)[C@@H](Cc1ccc(O)c(C(C)(C)C)c1)C(N)=O` (HELM PEPTIDE1{F.V.[CN([C@@H](Cc1ccc(O)c(C(C)(C)C)c1)C(=O)[*:2])[*:1]].[am]}$$$$V2.0), the remaining at 0.5 h [3] was 7%, the Kb [1] was 0.0631 µM and the pIC50 [2] was 7.62.

In the case of `CC(C)[C@@H](C(=O)N(C)[C@@H](Cc1ccc(O)c(C(C)(C)C)c1)C(N)=O)N(C)C(=O)[C@@H](N)Cc1ccccc1` (HELM PEPTIDE1{F.[meV].[CN([C@@H](Cc1ccc(O)c(C(C)(C)C)c1)C(=O)[*:2])[*:1]].[am]}$$$$V2.0), the remaining at 0.5 h [3] was 80%, the Activity [5] was “Active” and the Kb [1] was 0.00251 µM. The Activity [6] was “Active”, the bioavailability [4] was 30% and the pIC50 [2] was 8.37. The Papp [7] was 2.31 ×10⁻⁶ cm/s.

With `C[C@H](NC(=O)[C@@H](N)Cc1ccccc1)C(=O)N[C@@H](Cc1ccc(O)c(C(C)(C)C)c1)C(N)=O` (HELM PEPTIDE1{F.A.[CC(C)(C)c1cc(C[C@H](N[*:1])C(=O)[*:2])ccc1O].[am]}$$$$V2.0) the Kb [1] was over 1 µM and the pIC50 [2] was 6.73.

With `CC(C)[C@@H](C(=O)N[C@H](C)Cc1ccc(O)c(C(C)(C)C)c1)N(C)C(=O)[C@@H](N)Cc1ccccc1` the remaining at 0.5 h [3] was 100%, the Activity [5] was “Active” and the Kb [1] was 0.00398 µM. For the same molecule, the Activity [6] was “Active”, the bioavailability [4] was 65% and the pIC50 [2] was 8.72. It also gave a Papp [7] of 12.1 ×10⁻⁶ cm/s.
